Screens (PubChem)
Shown are actives, neighbours in structure and some others; about 1.6% of the full set was active somewhere.
PKA-R2B act: activators of PKA-R2B holoenzyme, primary screen, biochemical, fluorescence polarization, Cy5-IP20, human; cAMP-dependent protein kinase catalytic subunit beta (Homo sapiens) + cAMP-dependent …; PKA-R2B holoenzyme dissociation; R2B truncated from residue 108, S112A mutant; 0% DMSO only, 100% 113 µM cGMP; activation, % at 11.4 µM; 340,000 compounds, 0.079% hits; AID 504700, 2011;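 active = activation above a cutoff set at the mean over all compounds plus 3 SD, cut at about 18% in these data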;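 also: higher means more holoenzyme dissociation and a rise in polarization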
Target sequence (P31323 whole entry, looked up, other chains not shown, the tested form may be a part): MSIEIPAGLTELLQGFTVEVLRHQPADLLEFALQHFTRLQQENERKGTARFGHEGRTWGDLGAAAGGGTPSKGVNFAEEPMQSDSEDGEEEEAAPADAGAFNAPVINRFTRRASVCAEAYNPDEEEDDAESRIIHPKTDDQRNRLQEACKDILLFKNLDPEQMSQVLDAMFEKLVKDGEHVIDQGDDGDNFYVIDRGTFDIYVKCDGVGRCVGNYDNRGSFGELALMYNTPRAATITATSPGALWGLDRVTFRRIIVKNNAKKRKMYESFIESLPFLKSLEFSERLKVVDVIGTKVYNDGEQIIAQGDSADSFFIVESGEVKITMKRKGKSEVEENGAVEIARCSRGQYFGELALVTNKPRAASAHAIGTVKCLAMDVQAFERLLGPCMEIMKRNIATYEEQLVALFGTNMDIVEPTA
HKDC1 inh: HKDC1 hexokinase inhibitors, primary screen, biochemical, fluorescence, uHTS | 340,000 compounds, 0.16% hits | inhibition, % at 20 µM | recombinant HKDC1, G6PDH/diaphorase resazurin coupled fluorescence | Q2TB90;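 active = inhibition above about 35% when tested at 20 µM, limit read from the data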;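 also: plate controls were DMSO wells with enzyme for no effect and DMSO wells lacking enzyme for full effect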
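Material: recombinant HKDC1 hexokinase; Amount: HKDC1 at 5 µg/mL; Medium: Tris pH 8.0 buffer with MgCl2, Tween-20, BSA, BME; Schedule: 90 min reaction incubation at room temperature, dark; Technique: coupled resazurin fluorescence, excitation 525 nm, emission 613 nm.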
PKA-R1A activ: activators of PKA-R1A holoenzyme, primary screen, biochemical, fluorescence polarization, Cy5-IP20, bovine R1A, mouse PKAc; AID 504707, 2011; PKA-R1A dissociation; scaled: DMSO 0%, 113 µM cGMP 100%; cAMP-dependent protein kinase type I-alpha regulatory subunit (Bos taurus) + …; 340,000 compounds, 0.083% hits; activation, % at 11.4 µM;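 active = percent activation above the mean of all tested compounds plus 3 SD, cut at about 19% in these data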;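 also: higher means more PKAc released from R1A so a rise in polarization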
PfG6PD inh: PfG6PD enzyme inhibitors, primary screen, biochemical, fluorescence intensity, uHTS; glucose-6-phosphate dehydrogenase-6-phosphogluconolactonase (Plasmodium falciparum 3D7); PfGluPho enzyme, NADPH resazurin-diaphorase fluorescence; inhibition, % at 20 µM; 350,000 compounds, 0.78% hits; AID 504690, 2011;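 active = inhibition reaching at least a set limit at 20 µM in the primary screen, cut at about 59% in these data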;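 also: 0% = DMSO wells with substrate and 100% = DMSO wells lacking glucose-6-phosphate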
T cell HTS: modulators of CD8 T cell-vesicle binding, primary screen, mouse 2C CD8+ T cells, flow cytometry | AID 2052, 2009 | 330,000 compounds, 0.068% hits | response (vesicle binding), % at 7 µM | 2C CD8+ T cell-vesicle binding; stronger effect = lower value;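 active = response, share of CD8 T cells binding vesicles, and their 90th percentile fluorescence all below set limits, cut at about 80% in these data, passing the limit was not always enough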;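 also: values below 100% mean blocked vesicle binding to the CD8+ T cells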
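Material: murine 2C transgenic CD8+ T lymphocytes / Also added: QL9-peptide-loaded Drosophila micro-vesicles bearing Ld, ICAM-1 and B7-1 / Schedule: binding step 1.5 h, 37 °C, antibody labelling 20 min, ice / Signal: flow cytometry, PE anti-B7-1 (FL2) versus Alexa647 anti-CD8 (FL8), PFA-fixed / Evaluation: percent CD8+ FL2 mean versus row control / Benchmarks: naked versus QL9-loaded vesicles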
ATG4B inhibitor: ATG4B protease inhibitors, primary screen, biochemical, fluorescence, uHTS; Cysteine protease ATG4B (Homo sapiens), Q9Y4P1; ATG4B cleavage of LC3-PLA2, NBD-HPC fluorescence, 1 h; inhibition, % at 8.33 µM; 340,000 compounds, 0.51% hits; AID 504462, 2011; in the data active = inhibition above about 40%
R1A FP artifact: FP signal interference without PKA proteins, confirmation, artefact control for PKA-R1A activator project, biochemical, fluorescence polarization, triplicate; shares compounds with PKA-R1A activ; Cy5-IP20 peptide alone, fluorescence polarization artifact counterscreen; activation, % at 11.4 µM; 280 compounds, 7% hits; AID 504799, 2011;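 active = mean activation over triplicate runs exceeds the adjusted cutoff derived for the parent primary screen, cut at about 19% in these data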;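 also: no PKA protein present so any polarization rise reflects compound interference; 0% = tracer peptide mix alone and 100% = mix with added PKA catalytic subunit; higher means stronger polarization artifact and likely false positive in parent screen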
PKA-R1A act conf: activators of PKA-R1A holoenzyme, confirmation, biochemical, fluorescence polarization, Cy5-IP20, triplicate; AID 504800, 2011; shares compounds with PKA-R1A activ; PKA-R1A holoenzyme dissociation; activation, % at 11.4 µM; 280 compounds, 9% hits;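 active = mean activation over replicate wells exceeds the adjusted hit threshold taken from the earlier primary screen, cut at about 20% in these data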;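 also: 0% = holoenzyme mix with DMSO only and 100% = cGMP-activated control wells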
Target sequence (P00514 whole entry, looked up): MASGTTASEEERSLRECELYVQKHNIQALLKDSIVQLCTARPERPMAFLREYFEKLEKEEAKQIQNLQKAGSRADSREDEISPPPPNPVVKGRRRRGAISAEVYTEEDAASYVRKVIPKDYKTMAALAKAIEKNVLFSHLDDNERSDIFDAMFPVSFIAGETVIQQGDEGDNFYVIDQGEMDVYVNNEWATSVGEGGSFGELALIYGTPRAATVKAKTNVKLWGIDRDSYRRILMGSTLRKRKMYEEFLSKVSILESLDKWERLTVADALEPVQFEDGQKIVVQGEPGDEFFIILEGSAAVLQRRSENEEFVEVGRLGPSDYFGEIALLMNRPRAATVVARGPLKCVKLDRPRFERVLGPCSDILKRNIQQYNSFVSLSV
* hit, by the source's call; i = inactive; . = not tested or not shown.

SMILES | PKA-R2B act | HKDC1 inh | PKA-R1A activ | PfG6PD inh | T cell HTS | ATG4B inhibitor | R1A FP artifact | PKA-R1A act conf
Cc1ccc(N=Nc2c(=O)[nH]n3c(C)cc(C)nc23)cc1 | 3.2 | -3.1 | 22.7* | -7.3 | 177.6 | -2.2 | 6.0 | 6.2
CCNC(=O)CN1C(=O)NC2(CCOc3ccccc32)C1=O (stereo not drawn) | -2.9 | -3.7 | -2.3 | -9.7 | 263.5 | -7.3 | . | .
CCC(O)(CC)C(=O)N(Nc1ccc(C)cc1)c1ccc(C)cc1 | 0.6 | -4.7 | 21.1* | 2.1 | 485.6 | -2.8 | 3.3 | 1.4
O=C(CN1C(=O)COc2ccccc21)NCCCN1CCCCC1 | 10.6 | 2.1 | 1.8 | -2.2 | 534.4 | -6.2 | . | .
O=C(CNc1ccccc1)N/N=C/c1ccc([N+](=O)[O-])cc1 | -10.8 | -12.7 | 21.8* | 15.9 | 520.0 | -4.4 | -2.3 | 3.3
COCCn1c(N)c(N(Cc2ccccc2)C(=O)COc2ccc(F)cc2Cl)c(=O)[nH]c1=O | -0.5 | -5.2 | 20.4* | -13.7 | 147.7 | 3.0 | 4.0 | 5.0
CCCCOC(=O)Cc1c(O)c2ccccc2[nH]c1=O | 3.4 | -1.1 | -2.1 | -3.8 | 282.3 | -7.2 | . | .
COc1cccc(C(=O)N2CCN(C(=O)C3CCCO3)CC2)c1 (stereo not drawn) | 3.8 | 0.3 | 19.9* | -6.5 | 228.3 | 0.0 | 3.1 | 6.0
COc1ccc(C2CCCCC2SCC(=O)O)cc1OC (stereo not drawn) | 0.4 | . | -4.2 | -20.7 | . | . | . | .
O=C(Cn1cnc2ccccc2c1=O)Nc1ccc(S(=O)(=O)N2CCOCC2)cc1 | 2.1 | 1.2 | 18.9* | -7.6 | 685.3 | -5.2 | 0.1 | 3.0
O=Cc1ccc(-c2cccs2)s1 | -8.0 | -5.6 | 16.2 | 14.8 | . | 6.7 | . | .
CCNC(=O)COC(=O)CNC(=O)c1cc(Cl)cc([N+](=O)[O-])c1 | -1.0 | -6.1 | -6.3 | -4.4 | 272.3 | -6.3 | . | .
COc1cc(C=NNC(=O)c2ccccc2NS(=O)(=O)c2cccs2)cc(OC)c1O | 1.4 | -0.5 | -9.6 | 1.1 | 153.1 | -11.1 | . | .
COc1ccc(NC(=O)CCCn2cnc3ccccc3c2=O)cc1 | 6.1 | 4.7 | -0.3 | 14.0 | 225.7 | 6.7 | . | .
CC(NC(=O)NCCCn1ccnc1)(C(F)(F)F)C(F)(F)F | -3.6 | -2.3 | 20.9* | -0.7 | 374.6 | -14.3 | -0.2 | 1.6
Cc1cc(C(=O)COC(=O)c2ccc(CO)cc2)c(C)n1CC1COc2ccccc2O1 (stereo not drawn) | 5.5 | 6.8 | 18.8* | -0.3 | 283.9 | -3.5 | -0.2 | 1.0
Oc1ccc2ccccc2c1/C=N/n1cnnc1 | 12.5 | 24.5 | 18.6* | 3.8 | 347.2 | -12.8 | 4.5 | 2.1
CC12CCC(=O)C=C1CCC1C2C(O)CC2(C)C1CCC2(O)C(=O)CO (stereo not drawn) | -2.7 | 3.2 | -7.0 | -15.1 | i | -2.6 | . | .
Cc1ccc(NC(=O)Nc2cccc([N+](=O)[O-])c2)cc1F | 9.8 | -7.0 | -5.6 | 36.6 | 244.3 | 17.1 | . | .
O=C(CSc1ccccc1C(=O)O)c1ccc(Cl)cc1 | -0.6 | -2.2 | -8.4 | -3.3 | 349.1 | -2.6 | . | .
CN(CC(=O)Nc1cccc(S(=O)(=O)NC2=NCCC2)c1)Cc1cccc(F)c1 | -16.7 | -4.0 | 3.5 | 4.9 | 613.3 | -8.7 | . | .
COc1ccc(Cn2ccnc2)cc1Br | 8.2 | 2.5 | 20.4* | -1.5 | 447.8 | -5.6 | 1.3 | 0.6
CC(NC(=O)Cc1ccccc1)c1ccccc1 (stereo not drawn) | 10.8 | -3.6 | 19.1* | 1.4 | 340.3 | -1.9 | 2.9 | 1.2
Cc1nc2cc(Cl)ccc2c(=O)n1Cc1ccncc1 | 6.9 | 5.1 | -2.6 | -1.4 | 308.9 | -6.5 | . | .
C/C(=N\NC(=O)c1ccco1)c1cc(Cl)sc1Cl | 2.9 | 2.3 | 8.4 | 10.8 | 526.7 | -7.6 | . | .
SMILES | PKA-R2B act | HKDC1 inh | PKA-R1A activ | PfG6PD inh | T cell HTS | ATG4B inhibitor | R1A FP artifact | PKA-R1A act conf
CC(=O)C[C@H](O)CC(=O)[C@@H]1OC(=O)CCCCCCc2ccccc21 | -7.0 | -7.2 | 2.9 | -6.8 | 648.2 | 8.8 | . | .
Cc1cc(Br)c(NC(=O)CN2C(=O)NC3(CCOc4ccccc43)C2=O)c(Br)c1 (stereo not drawn) | 2.5 | . | 20.0* | -9.3 | . | . | 0.4 | 4.2
COc1cccc(/C=N/NC(=O)CCc2ccccc2)c1 | -5.5 | -2.3 | 22.9* | 3.9 | 298.6 | -15.0 | 4.5 | 1.8
O=C1NCCc2c1[nH]c1ccc([N+](=O)[O-])cc21 | 9.1 | 11.9 | 19.1* | 4.2 | 364.8 | -5.1 | 3.3 | 4.5
COc1ccc(-c2nc3ccccc3c(=O)n2N)cc1 | 1.0 | -4.0 | -1.9 | -15.8 | 483.5 | 9.1 | . | .
Cc1cccn2c(=O)nc(SCC(=O)NCc3ccc4c(c3)OCO4)nc12 | 2.4 | 2.9 | 0.4 | 6.4 | 487.0 | -1.7 | . | .
CCOC(=O)N1CCC(NC(=O)CCC(=O)N2CCOc3ccc(Cl)cc32)CC1 | 0.8 | -4.4 | 20.7* | 5.9 | 704.3 | -2.8 | 4.8 | 0.9
CCOC(=O)N/N=C/c1ccc(N(CC)CC)cc1O | -13.8 | 6.4 | 23.5* | -14.2 | 595.4 | 10.0 | 4.5 | 3.6
CCCn1c(SCC(=O)N2CCCC2)nc2c1c(=O)n(C)c(=O)n2C | -4.0 | -4.0 | 21.4* | -16.3 | 356.7 | -3.3 | -2.0 | -1.8
CC(C)C(=O)NNC(=O)c1cc2sccc2s1 | -2.0 | -3.3 | 22.7* | -12.4 | 557.4 | -6.1 | -0.9 | 2.1
CC(C)CN(C(=O)COC(=O)/C=C/c1cccs1)c1c(N)n(Cc2ccccc2)c(=O)[nH]c1=O | 9.0 | -2.7 | -1.1 | -2.3 | 119.0 | -0.1 | . | .
O=c1c2c3c(sc2nc(NCCO)n1CCc1ccccc1)CCCCC3 | -7.5 | -7.4 | -12.1 | 12.9 | 194.2 | 28.3 | . | .
